Test results published in publication PMC5331736 (Drug testing and analysis, 2014).

Assays:
5-HT transporters (SERT) = 5-HT transporters (SERT) (Rattus norvegicus, UniProt P31652); assay: Release assay at SERT, [3H]5-HT preloaded rat brain synaptosomes; format: biochemical; conditions: for releasing efficacy at SERT (in words): rat brain tissue
Summary of the method: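 Synaptosomes came from male Sprague-Dawley rat (250–300 g) brains after CO2 euthanasia. They were preloaded to steady state (1 h) with 5 nM [3H]5-HT in Krebs-phosphate buffer containing 1 μM reserpine, plus unlabelled blockers for the other transporters. Preloaded synaptosomes were added to test compound dilutions, and release was stopped by vacuum filtration. Retained radioactivity was measured by scintillation counting. Dose-response; mean ± SD, N = 3–4, triplicate.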

SERT = SERT (Rattus norvegicus, UniProt P31652); assay: Uptake blocking at SERT; format: biochemical; conditions: subsequent experiments, data not shown
[1] = molecular target: dopamine transporters (DAT) (Rattus norvegicus, UniProt P23977); assay: Release assay at DAT, [3H]MPP+ preloaded rat brain synaptosomes; format: biochemical; conditions: (EC50 at DAT)^−1/(EC50 at SERT)^−1; higher value indicates greater DAT selectivity
Summary of the method: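 Male Sprague-Dawley rat (250–300 g) brain synaptosomes. DAT substrate was 9 nM [3H]MPP+ and SERT substrate 5 nM [3H]5-HT. Buffers held 1 μM reserpine, with unlabelled blockers of competing transporters. Synaptosomes were preloaded for 1 h in Krebs-phosphate buffer, then added to test compound. Filtration stopped release, and retained radioactivity was counted. The ratio comes from dose-response EC50s; N = 3–4, triplicate.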

[2] = cis to trans isomerization in solution; format: physicochemical; conditions: acetonitrile only

Chain of dopamine transporters (DAT) (P23977 whole entry): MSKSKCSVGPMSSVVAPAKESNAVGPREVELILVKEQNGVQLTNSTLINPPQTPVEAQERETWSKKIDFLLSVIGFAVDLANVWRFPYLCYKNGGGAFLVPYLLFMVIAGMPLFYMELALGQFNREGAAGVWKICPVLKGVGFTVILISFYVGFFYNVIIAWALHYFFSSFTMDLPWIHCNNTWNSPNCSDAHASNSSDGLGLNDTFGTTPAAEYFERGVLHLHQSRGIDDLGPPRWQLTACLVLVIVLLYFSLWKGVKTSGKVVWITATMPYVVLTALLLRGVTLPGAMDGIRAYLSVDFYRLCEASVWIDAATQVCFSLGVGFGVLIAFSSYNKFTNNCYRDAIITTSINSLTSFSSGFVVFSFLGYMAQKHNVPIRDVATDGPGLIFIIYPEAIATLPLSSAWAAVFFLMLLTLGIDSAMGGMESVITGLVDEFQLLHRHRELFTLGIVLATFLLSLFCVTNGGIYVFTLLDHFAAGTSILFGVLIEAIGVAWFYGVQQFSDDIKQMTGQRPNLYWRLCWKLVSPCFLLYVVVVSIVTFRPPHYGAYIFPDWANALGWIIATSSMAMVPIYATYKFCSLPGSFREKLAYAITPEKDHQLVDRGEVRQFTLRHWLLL
Chain of 5-HT transporters (SERT) (P31652 whole entry): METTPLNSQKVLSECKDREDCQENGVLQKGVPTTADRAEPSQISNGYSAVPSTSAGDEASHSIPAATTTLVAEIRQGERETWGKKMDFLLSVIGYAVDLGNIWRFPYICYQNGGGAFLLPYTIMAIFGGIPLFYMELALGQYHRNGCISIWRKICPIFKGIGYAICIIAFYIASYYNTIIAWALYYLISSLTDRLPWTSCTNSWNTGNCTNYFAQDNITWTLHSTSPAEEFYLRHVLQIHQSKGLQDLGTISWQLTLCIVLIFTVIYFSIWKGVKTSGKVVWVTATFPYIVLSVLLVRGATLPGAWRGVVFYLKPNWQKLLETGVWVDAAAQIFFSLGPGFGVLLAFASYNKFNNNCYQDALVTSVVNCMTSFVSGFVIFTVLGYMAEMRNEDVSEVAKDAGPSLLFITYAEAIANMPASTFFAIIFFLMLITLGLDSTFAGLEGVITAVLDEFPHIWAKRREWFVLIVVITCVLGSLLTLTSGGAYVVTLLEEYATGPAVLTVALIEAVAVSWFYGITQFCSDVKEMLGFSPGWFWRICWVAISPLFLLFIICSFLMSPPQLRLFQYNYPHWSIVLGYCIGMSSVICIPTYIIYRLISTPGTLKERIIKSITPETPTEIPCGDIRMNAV
Chain of SERT (P31652 whole entry): as above

Cc1ccc([C@@H]2OC(N)=N[C@H]2C)cc1 (relative stereo) [Trans-DMAR, trans-4,4′-dimethylaminorex]
maximal release at SERT (5-HT transporters (SERT); efficacy, % of maximal release): 75% | releasing efficacy at SERT (in words) (5-HT transporters (SERT)): partial releasing activity | uptake blocker efficacy at SERT (SERT): fully efficacious as an uptake blocker | DAT/SERT ratio [1]: 2.5

Cc1ccc([C@H]2OC(N)=N[C@H]2C)cc1 (relative stereo) [Cis-DMAR, cis-4,4′-dimethylaminorex]
releasing efficacy at SERT (in words) (5-HT transporters (SERT)): fully efficacious releasing agents | DAT/SERT ratio [1]: 1.6

CNC(C)Cc1ccc2c(c1)OCO2 (single isomer, unassigned; (+)) [(+)-MDMA, (+)-3,4-methylenedioxymethamphetamine]
DAT/SERT ratio [1]: 0.6

C[C@@H]1N=C(N)O[C@@H]1c1ccc2c(c1)OCO2 (racemic) [Cis-MDMAR, (±)-cis-3′,4′-Methylenedioxy-4-methylaminorex]
cis to trans isomerization [2]: Isomerization did not occur | releasing efficacy at SERT (in words) (5-HT transporters (SERT)): fully efficacious releasing agents | DAT/SERT ratio [1]: 4.3

C[C@@H]1N=C(N)O[C@H]1c1ccc2c(c1)OCO2 (racemic) [Trans-MDMAR, (±)-trans-3′,4′-Methylenedioxy-4-methylaminorex]
releasing efficacy at SERT (in words) (5-HT transporters (SERT)): fully efficacious releasing agents | DAT/SERT ratio [1]: 2.0
